# KCNQ1 act: potentiators or activators of KCNQ1 channel, primary screen, cell-based, thallium flux, high-throughput; Potassium voltage-gated channel subfamily KQT member 1 (Homo sapiens), P51787; CHO-K1 KCNQ1, thallium flux FluxOR fluorescence; stronger effect = higher value; B-score at 10 µM; 0.35% of 310,000 active;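 active = fluorescence ratio B-score, a plate-corrected score, at least three library SD, with initial intensity B-score within 5 SD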
#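 assay system = KCNQ1-transfected CHO-K1 cells | medium = assay buffer with matched DMSO | probe or stimulus = depolarizing K+/Tl+ stimulus, K2SO4 and Tl2SO4 each 12.5 mM in 5x stock | dosing = single dose | incubation = dye 90 min, compound 20 min, room temperature | detection = kinetic FluxOR fluorescence, 10 s baseline plus 110 s post-stimulus | evaluation = ratio B score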
# KCNK9 block: KCNK9 potassium channel inhibitors, primary screen, HEK293 cells, thallium flux. Potassium channel subfamily K member 9 (Homo sapiens), Q9NPC2. FluxOR thallium flux fluorescence; stronger effect = lower value. B-score at 10 µM. 1.2% of 310,000 active. AID 488922, 2010;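 active = ratio B-score over 3 SD below the library mean, with starting fluorescence within 5 SD of its mean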;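 note: negative B-score means less thallium flux so channel inhibition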
# KCNK3 inh: human KCNK3 channel inhibitors, primary screen, CHO cells, FluxOR thallium flux, B-score; Potassium channel subfamily K member 3 (Homo sapiens), O14649; FluxOR fluorescence; stronger effect = lower value; B-score at 10 µM; 0.84% of 340,000 active; AID 602410, 2012;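 active = B-score under library mean minus 4 SD, starting fluorescence ratio at most library mean plus 5 SD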;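 note: more negative B-score means stronger inhibition of thallium flux through KCNK3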
# KCNQ1 block: inhibitors of human KCNQ1 channel, primary screen, cell-based, thallium flux, high-throughput | Potassium voltage-gated channel subfamily KQT member 1 (Homo sapiens), P51787 | CHO-K1 KCNQ1, FluxOR thallium flux fluorescence; stronger effect = higher value | B-score at 10 µM | 1.3% of 310,000 active | AID 2642, 2010;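 active = compounds whose thallium flux B-score, printed positive for inhibition, exceeds three library SD while starting fluorescence stays within three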;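 note: channel opened by potassium depolarization with thallium stimulus after 20 min compound exposure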
# hERG rescue: hERG rescue from dofetilide block, primary screen, cell-based, CHO-hERG, FluxOR thallium flux, dofetilide IC70. dofetilide IC70 present. activation (rescue from dofetilide block), less the hit threshold, % at 10 µM. 0.51% of 310,000 active. AID 1511, 2009;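 active = activation above the mean of controls blocked by dofetilide plus 5 SD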;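 note: thallium influx through hERG after potassium depolarization seen as dye fluorescence rise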
# Kir21 block: inhibitors of mouse Kir2.1 inward-rectifier potassium channel; Inward rectifier potassium channel 2 (Mus musculus), P35561; HEK293-Kir2.1, FluxOR thallium flux fluorescence; stronger effect = lower value; AID 1672, 2009; B-score at 10 µM; 0.85% of 310,000 active;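 active = fluorescence ratio B-score at or below minus 3 SD of library scores, with starting-brightness B-score within 2 SD, cut at about -4.2 in these data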;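 note: channel flux triggered by added potassium and thallium sulfate stimulus; B-score of peak minus minimum fluorescence over baseline after thallium stimulus; more negative B-score means stronger Kir2.1 block with less thallium influx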
# An asterisk follows results filed as active; i = inactive; . = no result shown. Rows were chosen to be rich in hits. Some 3.7% of all compounds tested hit in one or more screens of this group.
SMILES,KCNQ1 act,KCNK9 block,KCNK3 inh,KCNQ1 block,hERG rescue,Kir21 block
C[C@]12CCC[C@H](O1)[C@H]([C@@H](O)c1ccccc1)O2,.,.,i,.,.,.
COc1cccc(C(=O)N/N=C/C(Br)=C/c2ccccc2)c1,i,-8.1*,i,i,1,0.3
S=C(Nc1cc(Cl)cc(Cl)c1)N1CCN(c2ccccn2)CC1,i,i,i,i,-7,0.91
CC(=O)c1ccc(NC(=O)c2ccc(NC(=O)c3ccco3)cc2)cc1,i,i,i,i,-5,0.04
COCCN(CCOC)Cc1c(O)ccc2c1O/C(=C\c1ccc(C)o1)C2=O,i,i,i,9*,-22,-6.8
O=Cc1s/c(=N\S(=O)(=O)c2ccccc2)n(CCCCl)c1Cl,i,i,i,i,7.4*,-0.82
O=C1C(Cl)=C(N2CCC(C(=O)O)CC2)C(=O)c2ccccc21,i,i,i,6*,-20,-0.09
CC(OC(=O)CCN=C1NS(=O)(=O)c2ccccc21)C(=O)Nc1ccc(S(N)(=O)=O)cc1 (stereo not drawn),.,.,i,.,.,.
CC/C(=N/NC(=O)c1ccccc1O)c1c(C)[nH]n(-c2ccccc2)c1=O,i,i,i,i,-22,-0.52
CC(C)(C)c1ccccc1NC(=O)c1c(O)c2cccc3c2n(c1=O)CC3,i,i,.,7*,-6,-0.51
COc1cccc(C2CNC3(CCCC(C)C3)c3[nH]c4ccccc4c32)c1OC (stereo not drawn),i,i,i,i,-5,-4.5*
CC(C)NC(=O)Nc1ccc2c(c1)C(=O)N([C@H](C)CO)C[C@H](C)[C@@H](CN(C)C(=O)NC(C)C)O2,.,.,i,.,.,.
N=c1c2c3c(sc2ncn1Nc1ccccc1)CCC3,i,i,i,i,-10,-1.1
O=C(Nc1cccc(S(=O)(=O)N2CCOCC2)c1)c1ccc(N2CCCC2=O)cc1,.,.,i,.,.,.
CC(C)(C)C(=O)/C(C#N)=C/c1cccs1,i,i,i,i,-3,-0.05
CCN(CC)CCCn1c2c(c(SCC(=O)Nc3nc(C)cs3)nc1=O)CCC2,i,i,i,i,-8,1.4
Cc1cc(O)c(/C=N/OCc2ccc(Cl)cc2Cl)c(=O)o1,i,i,i,i,-1,0.51
Cc1nnc(C)n1/N=C/c1cc(Br)cc(Br)c1O,15*,i,i,i,12*,-2.6
NC(=O)C[n+]1cccc(CNC(=O)c2ccc(OC(F)F)cc2)c1,i,i,i,i,4.6*,-0.07
CCOC(=O)c1c(C)nc2sc3c(=O)n(-c4ccc(C)cc4)cnc3c2c1-c1ccc(OC)cc1,i,i,i,i,-5,0.7
CCOC(=O)CSc1nc2sc3c(c2c(=O)n1-c1ccccc1)CCN(C(C)C)C3,i,i,i,i,-4,0.42
COc1ccc(-c2csc3ncnc(N4CCN(Cc5ccccc5)CC4)c23)cc1,i,i,i,i,-20,0.67
CC1CC(C)CN(C(=O)C(C)N2CCN(S(=O)(=O)c3ccc(C(F)(F)F)cc3)CC2)C1 (stereo not drawn),.,.,i,.,.,.
O=C(Nn1c(O)c(C=C2N=c3ccccc3=N2)sc1=S)c1cccc(Cl)c1,i,i,i,i,12*,-0.53
CCCCNC(=O)c1ccc(NC(=O)C2CCCO2)cc1 (stereo not drawn),i,i,i,i,40*,-0.27
SMILES,KCNQ1 act,KCNK9 block,KCNK3 inh,KCNQ1 block,hERG rescue,Kir21 block
COc1ccc(CNCC(O)(c2ccccc2)c2ccc(Cl)cc2)cc1 (stereo not drawn),i,i,i,i,-29,-5.9*
CC(C)(C)c1ccc(NC(=O)C(=O)C2C(=O)Nc3ccccc32)cc1 (stereo not drawn),i,i,i,i,5.7*,1.7
Cc1ccc(C(=O)Nn2cnnc2)cc1,i,i,i,i,-3,0.64
O=C(Cn1c(=O)cnc2ccccc21)N1CCN(S(=O)(=O)c2ccccc2Br)CC1,i,i,i,i,-6,0.04
COc1ccc(-c2nn(-c3ccccc3)cc2C(=O)NC(=S)NNC(=O)c2ccncc2)cc1,i,i,i,i,17*,-0.01
C(=C\c1nc(N2CCCC2)c2ccccc2n1)/c1ccccc1,i,-7.2*,i,i,-18,0.44
CC(C)(C)NC(=O)NC(=O)COC(=O)c1c(F)cccc1Cl,i,i,i,i,-7,1.6
COc1ccc(NC(=O)c2ccc(-c3nn(C)c(=O)c4ccccc34)cc2)cc1,i,i,i,i,-6,-2.1
CCN(CC)S(=O)(=O)c1cc(NC(=O)CSCc2c(C)noc2C)ccc1C,.,.,-10*,.,.,.
CCCCN(C)CC(O)Cn1cc(/C=C/C(=O)c2cccs2)c2ccccc21 (stereo not drawn),i,i,i,8*,-32,-7
O=C(N/N=C/c1ccccn1)c1cc(-c2ccc(Br)cc2)nc2ccccc12,14*,i,i,i,-1,1.5
Cc1ccc(C)c(OCCC(=O)OCC(=O)NCc2ccccc2)c1,i,i,i,i,-11,0.03
CC(C)CCNC(=O)C1CCC(CNS(=O)(=O)c2ccc(Cl)cc2)CC1 (stereo not drawn),i,i,i,i,1,0.53
COCCNC(=O)c1ccc(NC(=O)C2(c3ccccc3)CCCC2)cc1,i,i,i,i,7.5*,0.17
Clc1ccc(CN(Cc2ccccc2)C(c2cccs2)c2nnnn2C2CCCC2)cc1 (stereo not drawn),i,i,i,i,-9,-0.03
CC(=O)C1=C(c2cccc([N+](=O)[O-])c2)N(C(C)=O)n2c(C)nnc2S1,i,i,i,7*,-17,-1.1
COC(=O)C1=NN(C(=O)c2ccccc2)C(O)(c2ccc([N+](=O)[O-])cc2)C1 (stereo not drawn),i,i,i,i,-7,1.3
CCOc1cc(C2C(C(=O)OC)=C(C)N=C3SC(C)C(=O)N32)ccc1OC(C)=O (stereo not drawn),i,i,i,i,-3,-1.4
CCSc1nc(C(F)(F)F)cc(=O)n1-c1ccccc1,i,i,i,i,-15,-2.8
